Assay results reported in ChEMBL document CHEMBL3853327 (J Med Chem, 2016).

Experiments:
[1] = AUMC (0 to t) in Sprague-Dawley rat plasma at 16 mg/kg administered through oral gavage measured at 5 mins to 24 hrs post dosing by LC/MS analysis; format: ADME, organism-based; settings: in vivo
In short: (§1)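 Male Sprague-Dawley rats, ten randomly split into two groups (n = 5), single gavage dose of 8 or 16 mg·kg−1 in PEG 400/normal saline (70/30, V/V). Jugular sinus blood into heparinized tubes at 5 min to 24 h; plasma separated at 2200g for 8 min, stored −20 °C. Methanol precipitation with internal standard, LC-MS quantitation against plasma standard curves. Parameters reported as mean ± SD.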

[2] = Apparent clearance during terminal phase in Sprague-Dawley rat plasma at 16 mg/kg administered through oral gavage measured at 5 mins to 24 hrs post dosing by LC/MS analysis; format: ADME, organism-based; settings: read-out: CLz/F (converted); in short: as §1
[3] = target: Human immunodeficiency virus type 1 reverse transcriptase (Human immunodeficiency virus 1, UniProt Q72547, K103N/Y181C); experiment: Inhibition of recombinant HIV1 reverse transcriptase K103N/Y181C double mutant using DIG-dUTP/biotin-dUTP/dTTP assessed as suppression of biotin-dUTP incorporation after 1 hr by ELISA
[4] = VRT (0 to t) in Sprague-Dawley rat plasma at 8 mg/kg administered through oral gavage measured at 5 mins to 24 hrs post dosing by LC/MS analysis; format: ADME, organism-based; settings: in vivo; in short: as §1
[5] = Selectivity index, ratio of CC50 for human mock-infected MT4 cells to EC50 for HIV1 3B harboring reverse transcriptase K103N mutant infected in human MT4 cells; format: toxicity, cell-based; settings: MT4 cells (mock-infected for CC50, HIV-1 infected for EC50)
In short: (§2)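 Selectivity index is CC50/EC50. CC50 is the concentration that reduces OD540 of mock-infected MT-4 cells by 50% in the 5-day MTT assay. EC50 is the 50% protection from virus-induced cytopathicity, measured in parallel on infected wells.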

[6] = test system: Human immunodeficiency virus 1; experiment: Antiviral activity against HIV1 3B harboring reverse transcriptase E138K mutant infected in human MT4 cells assessed as protection against virus induced cytotoxicity after 5 days by MTT assay; format: functional, cell-based; settings: Human immunodeficiency virus 1, 3B, MT4, 120 h
In short: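 MTT cytopathicity assay in MT-4 cells (6 × 10^5 cells/mL). Compounds serially diluted 5-fold in triplicate wells, run in parallel on infected and mock-infected cells. Virus added at 100−300 CCID50 per well. Viability read spectrophotometrically at 540 and 690 nm after 5 days, using the median OD of three wells. EC50 is the concentration giving 50% protection from viral cytopathogenicity.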

[7] = test system: Human immunodeficiency virus 1; experiment: Potency index, ratio of ETV EC50 to compound EC50 for HIV1 3B harboring reverse transcriptase Y181C mutant infected in human MT4 cells; format: functional
[8] = AUC (0 to t) in Sprague-Dawley rat plasma at 16 mg/kg administered through oral gavage measured at 5 mins to 24 hrs post dosing by LC/MS analysis; format: ADME, organism-based; parameters: time lower 0.083 hr, dose 16 mg/kg, time upper 24 hr, route oral; in short: as §1
[9] = AUMC (0 to infinity) in Sprague-Dawley rat plasma at 8 mg/kg administered through oral gavage measured at 5 mins to 24 hrs post dosing by LC/MS analysis; format: ADME, organism-based; settings: in vivo; in short: as §1
[10] = AUMC (0 to t) in Sprague-Dawley rat plasma at 8 mg/kg administered through oral gavage measured at 5 mins to 24 hrs post dosing by LC/MS analysis; format: ADME, organism-based; settings: in vivo; in short: as §1
[11] = test system: Human immunodeficiency virus 1; experiment: Fold resistance, ratio of EC50 for HIV1 3B harboring reverse transcriptase F227L/V106A double mutant infected in human MT4 cells to EC50 for wild type HIV1 3B harboring reverse transcriptase infected in human MT4 cells; format: functional
In short: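 Fold resistance is the EC50 against the mutant HIV-1 strain divided by the EC50 against WT IIIB. Both EC50s come from the MT-4 MTT cytoprotection assay (5-day read, 100−300 CCID50 inoculum).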

[12] = VRT (0 to infinity) in Sprague-Dawley rat plasma at 8 mg/kg administered through oral gavage measured at 5 mins to 24 hrs post dosing by LC/MS analysis; format: ADME, organism-based; settings: in vivo; in short: as §1
[13] = test system: Human immunodeficiency virus 1; experiment: Potency index, ratio of ETV EC50 to compound EC50 for wild type HIV1 3B harboring reverse transcriptase infected in human MT4 cells; format: functional
[14] = Apparent clearance during terminal phase in Sprague-Dawley rat plasma at 8 mg/kg administered through oral gavage measured at 5 mins to 24 hrs post dosing by LC/MS analysis; format: ADME, organism-based; settings: in vivo; in short: as §1
[15] = Selectivity index, ratio of CC50 for human mock-infected MT4 cells to EC50 for HIV1 3B harboring reverse transcriptase Y188L mutant infected in human MT4 cells; format: toxicity, cell-based; settings: MT4 cells (mock-infected for CC50, HIV-1 infected for EC50); in short: as §2
[16] = test system: Human immunodeficiency virus 1; experiment: Potency index, ratio of ETV EC50 to compound EC50 for HIV1 3B harboring reverse transcriptase L100I mutant infected in human MT4 cells; format: functional
[17] = VRT (0 to infinity) in Sprague-Dawley rat plasma at 16 mg/kg administered through oral gavage measured at 5 mins to 24 hrs post dosing by LC/MS analysis; format: ADME, organism-based; settings: in vivo; in short: as §1
Mus musculus = experiment: Acute toxicity in Kunming mouse assessed as increase in body weight at 2000 mg/kg, ig after 1 week; format: organism-based; settings: in vivo, po, 168 h
In short: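 Kunming mice (18−22 g), fasted 12 h, then given a single intragastric dose suspended in PEG-400 (100 or 200 mg·mL−1 for 1000 or 2000 mg·kg−1). Six mice per dose group, half male and half female. Deaths and body-weight gain followed for 1 week.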

[18] = test system: Human immunodeficiency virus 1; experiment: Fold resistance, ratio of IC50 for recombinant HIV1 reverse transcriptase K103N/Y181C double mutant to IC50 for wild type HIV1 reverse transcriptase
In short: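 Ratio of mutant to WT IC50. Recombinant WT and K103N/Y181C RT were assayed with a kit: template plus DIG-dUTP, biotin-dUTP and dTTP, with or without inhibitor, 1 h at 37 °C. Product was captured on streptavidin, detected with anti-DIG-POD and ABTS, and read at 405 nm. IC50 is the concentration inhibiting biotin-dUTP incorporation by 50%.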

[19] = Cmax in Sprague-Dawley rat plasma at 16 mg/kg administered through oral gavage measured at 5 mins to 24 hrs post dosing by LC/MS analysis; format: ADME, organism-based; parameters: dose 16 mg/kg, route oral; settings: in vivo; in short: as §1
[20] = Selectivity index, ratio of CC50 for human mock-infected MT4 cells to EC50 for HIV1 3B harboring reverse transcriptase F227L/V106A double mutant infected in human MT4 cells; format: toxicity, cell-based; settings: MT4 cells (mock-infected for CC50, HIV-1 infected for EC50); in short: as §2
[21] = Selectivity index, ratio of CC50 for human mock-infected MT4 cells to EC50 for wild type HIV1 3B harboring reverse transcriptase infected in human MT4 cells; format: toxicity, cell-based; settings: MT4 cells (mock-infected for CC50, HIV-1 infected for EC50); in short: as §2
[22] = test system: Human immunodeficiency virus 1; experiment: Potency index, ratio of ETV EC50 to compound EC50 for HIV1 3B harboring reverse transcriptase E138K mutant infected in human MT4 cells; format: functional
[23] = AUC (0 to infinity) in Sprague-Dawley rat plasma at 8 mg/kg administered through oral gavage measured at 5 mins to 24 hrs post dosing by LC/MS analysis; format: ADME, organism-based; parameters: dose 8 mg/kg, route oral, time infinity; settings: in vivo; in short: as §1
[24] = Selectivity index, ratio of CC50 for human mock-infected MT4 cells to EC50 for HIV1 3B harboring reverse transcriptase Y181C mutant infected in human MT4 cells; format: toxicity, cell-based; settings: MT4 cells (mock-infected for CC50, HIV-1 infected for EC50); in short: as §2
[25] = Cmax in Sprague-Dawley rat plasma at 8 mg/kg administered through oral gavage measured at 5 mins to 24 hrs post dosing by LC/MS analysis; format: ADME, organism-based; parameters: dose 8 mg/kg, route oral; settings: in vivo; in short: as §1

Compound: Cc1cc(C#N)cc(C)c1Oc1nc(NC2CCN(Cc3ccc(S(N)(=O)=O)cc3)CC2)nc2ccsc12
- AUMCt [1]: 5458.8 ug/L.hr
- CL/F [2]: 155 mL/min/kg
- IC50 [3]: 360 nM
- VRT(t) [4]: 7.78 hr2
- selectivity ratio [5]: > 67400
- EC50 [6]: 2.9 nM
- Ratio EC50 [7]: 5
- AUC(0-t) [8]: 1670 ng·h/mL
- AUMC [9]: 6474.1 ug/L.hr
- AUMCt [10]: 5690.8 ug/L.hr
- Ratio EC50 [11]: <3
- VRT [12]: 13.31 hr2
- Ratio EC50 [13]: 3
- CLz/F [14]: 172 mL/min/kg
- selectivity ratio [15]: > 70000
- Ratio EC50 [16]: 1.6
- VRT [17]: 25.29 hr2
- Activity (Mus musculus): Non-Toxic
- Ratio IC50 [18]: 1.2
- Cmax [19]: 472 ng/mL
- selectivity ratio [20]: > 78100
- selectivity ratio [21]: > 159000
- Ratio EC50 [22]: 5
- AUC [23]: 1720.9 ng·h/mL
- selectivity ratio [24]: > 78100
- Cmax [25]: 415 ng/mL
